Assay results from ChEMBL document CHEMBL5357076, “Structure-ATPase Activity Relationship of Rhodamine Derivatives as Potent Inhibitors of P-Glycoprotein CmABCB1” (ACS Med Chem Lett, 2024).
The source made the active and inactive calls. The calls are words filed in the database; no cut-off is given here.

Tests used:
Cyanidioschyzon merolae [1] = experiment: Binding affinity to Cyanidioschyzon merolae ABCB1 assessed as Km
Procedure, shortened: (§1)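 Purified wild-type CmABCB1 in β-DDM micelles; ATPase activity measured against rhodamine concentration with 5 mM ATP in 50 mM Tris–HCl (pH 7.5 at 37 °C), 150 mM NaCl, 0.05% (w/v) β-DDM, 37 °C, 30 min. Bell-shaped activity curve fitted to a modified Michaelis–Menten equation giving Km (stimulation) and Ki (substrate inhibition); means ± SD, n = 3.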

[2] = Inhibition of Cyanidioschyzon merolae ABCB1 ATPase activity assessed as inhibition constant by colorimetric analysis; procedure, shortened: as §1
Saccharomyces cerevisiae [3] = experiment: Antimicrobial activity against Saccharomyces cerevisiae expressing AD1-8u- cells assessed as growth inhibition upto 30 uM incubated for 15 to 17 hrs; format: functional, organism-based; conditions: time 15-17 hrs
Procedure, shortened: (§2)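 S. cerevisiae AD1-8u cells expressing wild-type CmABCB1, alongside mock-transfected AD1-8u cells, grown in YPD medium with a range of drug concentrations at 30 °C for 15–17 h; growth compared between strains; means ± SD, n = 3.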

Saccharomyces cerevisiae [4] = experiment: Antimicrobial activity against Saccharomyces cerevisiae expressing AD1-8u- cells assessed as growth inhibition at 1 uM incubated for 15 to 17 hrs; format: functional, organism-based; conditions: time 15-17 hrs; procedure, shortened: as §2
Cyanidioschyzon merolae [5] = experiment: Potency index, ratio of test compound Km to Rhodamine 6G Km for binding affinity to Cyanidioschyzon merolae ABCB1 assessed as Km
Cyanidioschyzon merolae [6] = experiment: Potency index, ratio of test compound Ki to Rhodamine 6G Ki for inhibition of Cyanidioschyzon merolae ABCB1 ATPase activity assessed as inhibition constant by colorimetric analysis
Cyanidioschyzon merolae [7] = experiment: Substrate activity at Cyanidioschyzon merolae ABCB1 4WY/M391W mutant assessed as tryptophan quenching ratio by measuring inner chamber entry by fluorescence based analysis
Procedure, shortened: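 Purified CmABCB1 4WY/M391W mutant (four of six native Trp removed, Trp introduced at 391), 13 μg/mL in 20 mM Tris–HCl (pH 7.5 at 25 °C), 150 mM NaCl, 0.05% (w/v) β-DDM, titrated with compound (0–1.0 μM) at 25 °C; excitation 290 nm, quenching ratio of emission at 340 nm.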

SMILES	Km (Cyanidioschyzon merolae [1])	Ki [2]	other results
CCCCOC(=O)c1ccccc1C1=c2cc3c(cc2Oc2cc4c(cc21)CCCN4)=NCCC3	1.7 µM	14 µM	
O=C(OCc1cccc(C(F)(F)F)c1)c1ccccc1C1=c2cc3c(cc2Oc2cc4c(cc21)CCCN4)=NCCC3	0.44 µM	18 µM	
CN(C)c1cccc(COC(=O)c2ccccc2C2=c3cc4c(cc3Oc3cc5c(cc32)CCCN5)=NCCC4)c1	0.52 µM	10 µM	
CC/N=c1/cc2oc3cc(NCC)c(C)cc3c(-c3ccccc3C(=O)OCC)c-2cc1C	2.9 µM	690 µM	Activity (Saccharomyces cerevisiae [3]): inactive; Activity (Saccharomyces cerevisiae [4]): Active
CCCCOC(=O)c1ccccc1C1=c2cc3c4c(c2Oc2c1cc1c5c2CCCN5CCC1)CCC[N+]=4CCC3	1.5 µM	43 µM	
O=C(OCc1cccc([N+](=O)[O-])c1)c1ccccc1C1=c2cc3c(cc2Oc2cc4c(cc21)CCCN4)=NCCC3	0.55 µM	12 µM	
CCCCOC(=O)c1ccccc1-c1c2cc(C)c(=[N+]3CCCC3)cc-2oc2cc(N3CCCC3)c(C)cc12	1.1 µM	110 µM	
O=C(OCc1ccc2ccccc2c1)c1ccccc1C1=c2cc3c(cc2Oc2cc4c(cc21)CCCN4)=NCCC3	0.77 µM	9.6 µM	
COc1cc(COC(=O)c2ccccc2C2=c3cc4c(cc3Oc3cc5c(cc32)CCCN5)=NCCC4)cc(OC)c1	0.31 µM	31 µM	
CCCCOC(=O)c1ccccc1-c1c2cc(C)/c(=N\CC)cc-2oc2cc(NCC)c(C)cc12	4.6 µM	560 µM	
CCCC/N=c1/cc2oc3cc(NCCCC)c(C)cc3c(-c3ccccc3C(=O)OCCCC)c-2cc1C	3.2 µM	160 µM	

Stronger by Ki [2], values ahead:

Km (Cyanidioschyzon merolae [1])	Ki [2]	SMILES	other results
0.58 µM	8.2 µM	COc1cccc(COC(=O)c2ccccc2C2=c3cc4c(cc3Oc3cc5c(cc32)CCCN5)=NCCC4)c1	
3.9 µM	1.2 µM	O=C(OCc1ccccc1C(F)(F)F)c1ccccc1C1=c2cc3c(cc2Oc2cc4c(cc21)CCCN4)=NCCC3	
0.81 µM	8.9 µM	O=C(OCc1ccccc1)c1ccccc1C1=c2cc3c(cc2Oc2cc4c(cc21)CCCN4)=NCCC3	
0.5 µM	8.2 µM	COc1ccccc1COC(=O)c1ccccc1C1=c2cc3c(cc2Oc2cc4c(cc21)CCCN4)=NCCC3	
2.3 µM	6.3 µM	O=C(OCc1cc(C(F)(F)F)cc(C(F)(F)F)c1)c1ccccc1C1=c2cc3c(cc2Oc2cc4c(cc21)CCCN4)=NCCC3	
0.73 µM	9.1 µM	COc1ccc(COC(=O)c2ccccc2C2=c3cc4c(cc3Oc3cc5c(cc32)CCCN5)=NCCC4)cc1	
0.55 µM	5.8 µM	COc1cccc(OC)c1COC(=O)c1ccccc1C1=c2cc3c(cc2Oc2cc4c(cc21)CCCN4)=NCCC3	Ratio (Cyanidioschyzon merolae [5]): 5; Ratio Ki (Cyanidioschyzon merolae [6]): 120; Activity (Cyanidioschyzon merolae [7]): 30%
1.4 µM	8.1 µM	O=C(OCCc1ccccc1)c1ccccc1C1=c2cc3c(cc2Oc2cc4c(cc21)CCCN4)=NCCC3	
0.56 µM	8.4 µM	Cc1cccc(COC(=O)c2ccccc2C2=c3cc4c(cc3Oc3cc5c(cc32)CCCN5)=NCCC4)c1	
